Active and inactive are the calls of the source. No cut-off for these calls is given here.
Assays:
[1] = system: SK-N-SH; test: Cytoprotection against rotenone stress-induced toxicity in human SK-N-SH cells after 48 hrs by MTS assay; assay type: functional, cell-based
Summary of the method: (§1)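 SK-N-SH neuroblastoma cells (within passage 6) seeded in DMEM with 0.1% FBS for 18 h, then fresh medium with 200 nM rotenone (final) plus compound, 0.019 to 10 µM. Incubated 48 h, then MTS viability read. Cytoprotection expressed as viability increase over the rotenone DMSO control; EC50 = concentration giving half-maximal protection. Data averaged over multiple tests.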

[2] = (§2) Cytotoxicity against human HeLa cells after 72 hrs by MTS assay; assay type: cell-based; conditions: HeLa cells
Summary of the method: (§3)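 HeLa (8000 cells/well) or SK-N-SH (14,000 cells/well) cells seeded in DMEM with 10% FBS for 18 h. Compound added at 1:200 dilution, final 0.3 to 80 µM, 0.5% v/v DMSO. Exposure 72 h, then MTS/PMS for 4 h, SDS to 1.4% w/v, absorbance at 492 nm. CC50 = concentration giving half-maximal cytotoxicity.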

[3] = Cytotoxicity against human SK-N-SH cells after 72 hrs by MTS assay; assay type: cell-based; summary of the method: as §3
[4] = target: T1, Heat shock factor protein 1 (Homo sapiens) (UniProt Q00613); test: Amplification of HSF1 transcriptional activity in human HeLa cells assessed as granule formation pretreated for 3 hrs by immunocytochemical staining; assay type: cell-based
T1 sequence (whole entry): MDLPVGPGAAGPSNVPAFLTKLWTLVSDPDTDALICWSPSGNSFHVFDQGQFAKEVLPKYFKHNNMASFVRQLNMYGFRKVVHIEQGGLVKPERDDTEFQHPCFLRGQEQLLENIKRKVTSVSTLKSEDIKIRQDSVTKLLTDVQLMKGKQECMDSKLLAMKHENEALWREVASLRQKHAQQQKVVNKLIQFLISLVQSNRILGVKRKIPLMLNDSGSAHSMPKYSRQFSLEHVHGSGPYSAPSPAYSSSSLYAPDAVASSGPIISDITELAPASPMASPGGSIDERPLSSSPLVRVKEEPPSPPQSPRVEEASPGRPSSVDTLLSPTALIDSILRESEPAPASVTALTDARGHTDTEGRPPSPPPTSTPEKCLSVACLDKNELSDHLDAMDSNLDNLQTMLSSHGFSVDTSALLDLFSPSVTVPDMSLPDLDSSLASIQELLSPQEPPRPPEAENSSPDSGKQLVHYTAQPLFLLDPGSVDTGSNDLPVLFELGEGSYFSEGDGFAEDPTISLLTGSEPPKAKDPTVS
Summary of the method: (§4)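 HeLa cells pretreated with compound 1 h, then mild heat shock 41 °C for 2 h, no recovery; control arm pretreated 3 h at 37 °C without heat shock. Compound diluted 200-fold, 0.3 to 80 µM range.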

[5] = system: SK-N-SH; test: Cytoprotection against rotenone stress-induced toxicity in human SK-N-SH cells assessed as increase in cell viability after 48 hrs by MTS assay relative to control; assay type: functional; design: concentration or dose not given beside the values; summary of the method: as §1
[6] = system: SH-SY5Y; test: Cytoprotection against oxygen-glucose deprivation-induced cytotoxicity in human SH-SY5Y cells at 2.5 uM after 28 hrs by MTS assay; assay type: functional
Summary of the method: (§5)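 SH-SY5Y cells plated on collagen I-coated wells, grown 16–24 h in complete medium, washed twice in deoxygenated glucose- and serum-free medium; compound added within 1 h before OGD. Chambers flushed with 95% N₂/5% CO₂, residual O₂ <1%, held at 37 °C for 28 h. MTS viability; cytoprotection = (MTS_compound − MTS_DMSO)/MTS_DMSO × 100% versus OGD DMSO control.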

[7] = system: SH-SY5Y; test: Cytoprotection against oxygen-glucose deprivation-induced cytotoxicity in human SH-SY5Y cells at 0.5 uM after 28 hrs by MTS assay; assay type: functional; summary of the method: as §5
[8] = system: SH-SY5Y; test: Cytoprotection against oxygen-glucose deprivation-induced cytotoxicity in human SH-SY5Y cells at 1 uM after 28 hrs by MTS assay; assay type: functional; summary of the method: as §5
[9] = system: SK-N-SH; test: Cytoprotection against rotenone stress-induced toxicity in human SK-N-SH cells at 0.63 uM after 48 hrs by MTS assay; assay type: functional; summary of the method: as §1
[10] = system: SK-N-SH; test: Cytoprotection against rotenone stress-induced toxicity in human SK-N-SH cells at 0.16 uM after 48 hrs by MTS assay; assay type: functional
Summary of the method: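 SK-N-SH cells (within passage 6) seeded in DMEM with 0.1% FBS for 18 h, then fresh medium with rotenone (final 200 nM) plus compound (range from 0.019 up to 10). Incubated 48 h, viability by MTS; cytoprotection as viability increase over DMSO-plus-rotenone control.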

[11] = system: HeLa; test: Cytotoxicity against human HeLa cells at 80 uM after 72 hrs by MTS assay; assay type: cell-based; summary of the method: as §3
[12] = system: HeLa; test: as §2; assay type: cell-based; conditions: hela, 72 h; summary of the method: as §3
[13] = Therapeutic index, ratio of CC50 for human SK-N-SH cells to EC50 for human SK-N-SH cells; assay type: cell-based; conditions: read-out: Ratio CC50/EC50
[14] = Therapeutic index, ratio of […]; assay type: cell-based; conditions: read-out: FC
[15] = target: T1, Heat shock factor protein 1 (Homo sapiens); test: Amplification of HSF1 transcriptional activity in human HeLa cells assessed as […] granule count at 80 uM by immunocytochemical staining; assay type: cell-based; summary of the method: as §4
[16] = target: T2, Heat shock factor protein 1 (Homo sapiens, UniProt Q00613); test: Amplification of HSF1 transcriptional activity in human heat shock-induced HeLa cells assessed as granule formation treated 1 hr before heat shock challenge measured after 2 hrs without recovery time by immunocytochemical staining; assay type: cell-based
T2 sequence (Q00613 whole entry): T1 sequence (whole entry)
Summary of the method: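 HeLa cells given compound 1 h before mild heat shock at 41 °C for 2 h, no recovery; compound diluted 200-fold, 0.3 to 80 µM. Unstressed control plates kept at 37 °C for 3 h. HSF1 immunocytochemical staining, imaged at 10×.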

[17] = system: SK-N-SH; test: Cytoprotection against rotenone stress-induced toxicity in human SK-N-SH cells assessed as increase in cell survival at 0.625 after 48 hrs by MTS assay relative to control; assay type: functional; summary of the method: as §1
[18] = system: SK-N-SH; test: Cytoprotection against rotenone stress-induced toxicity in human SK-N-SH cells at 1.25 uM after 48 hrs by MTS assay; assay type: functional; summary of the method: as §1
[19] = Homo sapiens, SK-N-SH, 48 h, read-out: EC50

SMILES	EC50 [1, 19] [µM]	CC50 at 72 h [2] [µM]	CC50 at 72 h [3] [µM]	Activity [4]	Activity [5]	further results
CC(C)Cn1nc(-c2nc3ccccc3s2)nc2c(=O)n(C)c(=O)nc1-2	0.27	7.9	3.7	inactive	67%	–
CCn1nc(-c2ccc[nH]2)nc2c(=O)n(C)c(=O)nc1-2	0.68	10.7	4.3	inactive	44%	–
Cn1c(=O)nc2n(Cc3ccc(F)cc3)nc(-c3nc4ccccc4s3)nc-2c1=O	–	23.4	21.3	inactive	inactive	EC50 ([1]; sk-n-sh): Not Active
CCCCn1nc(-c2nccs2)nc2c(=O)n(C)c(=O)nc1-2	–	2.5	1.4	inactive	55%	Activity [6]: 39%; Activity [7]: 7%; Activity [8]: 23%; Activity [9]: 55%
CCn1nc(-c2ccc(C)o2)nc2c(=O)n(C)c(=O)nc1-2	1.84	22.3	8.2	inactive	50%	–
CC1=C(O)C(=O)C=C2C1=CC=C1[C@@]2(C)CC[C@@]2(C)[C@@H]3C[C@](C)(C(=O)O)CC[C@]3(C)CC[C@]12C [CELASTROL]	–	3	1.6	–	24%	Activity [6]: -22%; Activity [7]: 8%; Activity [8]: 18%; Activity [10]: 24%
CCCCn1nc(-c2nc3ccccc3[nH]2)nc2c(=O)n(C)c(=O)nc1-2	1.9	–	13.1	inactive	59%	Activity [11]: 76%; Activity [12]: Not Active
CCn1nc(-c2ccc(C)s2)nc2c(=O)n(C)c(=O)nc1-2	1.33	22.2	63.5	inactive	50%	selectivity ratio [13]: ≤ 48; selectivity ratio [14]: ≤ 7
CCCCn1nc(-c2ccc[nH]2)[n+]([O-])c2c(=O)n(C)c(=O)nc1-2	0.64	6.3	1.5	inactive	49%	–
CCn1nc(-c2cccs2)nc2c(=O)n(C)c(=O)nc1-2	0.41	10.5	9.9	inactive	53%	Activity [6]: 14%; Activity [7]: 18%; Activity [8]: 48%
CCn1nc(-c2ccc[nH]2)[n+]([O-])c2c(=O)n(C)c(=O)nc1-2	0.17	5.2	1.9	inactive	35%	–
CCCn1nc(-c2nc3ccccc3s2)nc2c(=O)n(C)c(=O)nc1-2	0.55	15.6	5.4	inactive	55%	Activity [15]: 25%
Cn1c(=O)nc2[nH]nc(-c3cccs3)nc-2c1=O	–	–	–	–	inactive	EC50 [16]: Not Active; EC50 ([1]; sk-n-sh): Not Active
CCCCn1nc(-c2ccccc2)nc2c(=O)n(C)c(=O)nc1-2	0.49	18.5	9.8	inactive	58%	–
CCCCn1nc(-c2ncc[nH]2)nc2c(=O)n(C)c(=O)nc1-2	0.3	3.6	1.3	inactive	56%	–
CCCCn1nc(-c2ccc3ccccc3n2)nc2c(=O)n(C)c(=O)nc1-2	0.29	9.5	4	inactive	71%	Activity [17]: 103%
CCCCn1nc(-c2ccc(C)o2)[n+]([O-])c2c(=O)n(C)c(=O)nc1-2	–	9	6.6	inactive	49%	Activity [18]: 49%
CCn1nc(-c2ccc(C)o2)[n+]([O-])c2c(=O)n(C)c(=O)nc1-2	–	9.8	3.3	inactive	56%	Activity [18]: 56%
CCn1nc(-c2ccc(C)s2)[n+]([O-])c2c(=O)n(C)c(=O)nc1-2	1.1	15	27.2	inactive	57%	–
CCCCn1nc(-c2nc3ccccc3s2)nc2c(=O)n(C)c(=O)nc1-2	0.23	8.7	8.4	inactive	53%	Activity [6]: 80%; Activity [7]: 14%; Activity [8]: 38%
Cn1c(=O)nc2n(Cc3ccccc3)nc(-c3nc4ccccc4s3)nc-2c1=O	2.34	7.3	5.6	inactive	27%	–
CCCCn1nc(-c2ccc(C)s2)nc2c(=O)n(C)c(=O)nc1-2	–	15.3	18.2	inactive	44%	Activity [18]: 44%
Cn1c(=O)[nH]c2nnc(-c3cccs3)nc2c1=O	–	> 80	> 80	–	–	–
CCCCn1nc(-c2ccc(C)o2)nc2c(=O)n(C)c(=O)nc1-2	0.33	7.8	5.3	inactive	23%	–
CCn1nc(-c2ccco2)nc2c(=O)n(C)c(=O)nc1-2	–	5.6	2.8	inactive	64%	Activity [18]: 64%
CCCCn1nc(-c2ccc(C)s2)[n+]([O-])c2c(=O)n(C)c(=O)nc1-2	0.19	6.6	7.2	inactive	27%	–
CCn1nc(-c2ncc[nH]2)nc2c(=O)n(C)c(=O)nc1-2	2.71	11.9	3.6	inactive	62%	–
CC(C)CCn1nc(-c2nc3ccccc3s2)nc2c(=O)n(C)c(=O)nc1-2	0.24	16.9	10.7	inactive	44%	–

Source: ChEMBL document CHEMBL1152353, “Pyrimido[5,4-e][1,2,4]triazine-5,7(1H,6H)-dione derivatives as novel small molecule chaperone amplifiers” (Bioorg Med Chem Lett, 2009)
